Data set [1] is described as follows: Selectivity index, ratio of CC50 for BALB/c mouse splenocytes to IC50 for amastigote stage of iRFP expressing Leishmania infantum BCN150 infected in BALB/c mouse splenocytes. In kind it is toxicity, cell-based. Particulars: read-out: Ratio CC50/IC50. In a few lines: (§1)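 Female BALB/c mice infected intravenously with metacyclic L. infantum-iRFP promastigotes. After 5 weeks, spleens collagenase-digested (2 mg/mL, 20 min, 37 °C); splenocytes plated in RPMI with 20% FCS. Compounds added at 10 to 0.07 μM for 72 h. Infrared emission read at 708 nm; IC50 is the 50% reduction versus DMSO control. SI = CC50 in uninfected splenocytes / amastigote IC50.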

The nature of data set [2]: Cytotoxicity against BALB/c mouse splenocytes assessed as decrease in […] viability after 72 hrs by Alamar blue assay. In kind it is cell-based, Splenocyte. In a few lines: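 Uninfected BALB/c mouse splenocytes, obtained and cultured as for the explants (RPMI, 20% FCS), exposed to compounds at 100 to 0.8 μM for 72 h at 37 °C. Viability read by Alamar Blue. CC50 taken from dose-response curves. Mean ± sd of at least three experiments in triplicate.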

The nature of data set [3]: Inhibition of Leishmania donovani Top1B expressed in Top1B deficient Saccharomyces cerevisiae EKY3 assessed as decrease in relaxation of supercoiled pSK DNA preincubated for 15 mins followed by DNA addition and measured after 1 to 16 mins by agarose gel electrophoresis. Summed up: (§2)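 Recombinant LTopIB or hTopIB from TopIB-deficient yeast EKY3 (galactose-induced), purified on phosphocellulose then phenyl-Sepharose. Enzyme (1 unit) preincubated with compound for 15 min at 37 °C. Then 0.5 μg supercoiled pSK DNA added in 10 mM Tris-HCl pH 7.5, 5 mM MgCl₂, 0.1 mM EDTA, 50 mM KCl, BSA. Incubated at 37 °C, stopped with 1% SDS. Agarose gel; relaxed and supercoiled bands quantified.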

In data set [4] the test system is Leishmania infantum. Nature of the data set: Leishmanicidal activity against promastigote stage of iRFP expressing Leishmania infantum BCN150 assessed as decrease in parasite viability. The format is functional, organism-based. Summed up: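 Promastigotes grown in M199 with 10% heat-inactivated FCS, seeded at 10^6 cells/mL. Compounds given as three-fold DMSO stock dilutions, final DMSO ≤0.1%. Viability read as infrared fluorescence (ex 684, em 708 nm). IC50 is the 50% emission reduction versus DMSO control, from nonlinear fits. Triplicate wells.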

The test system of data set [5] is Leishmania infantum. Briefly: Leishmanicidal activity against amastigote stage of iRFP expressing Leishmania infantum BCN150 infected in BALB/c mouse splenocytes assessed as decrease in parasite viability after 72 hrs. In kind it is functional, organism-based. The settings on record: BCN150, 72 h. In a few lines: as §1
The target of a further data set is T1, DNA topoisomerase 1 (Homo sapiens, UniProt P11387).
T1 sequence (P11387 whole entry): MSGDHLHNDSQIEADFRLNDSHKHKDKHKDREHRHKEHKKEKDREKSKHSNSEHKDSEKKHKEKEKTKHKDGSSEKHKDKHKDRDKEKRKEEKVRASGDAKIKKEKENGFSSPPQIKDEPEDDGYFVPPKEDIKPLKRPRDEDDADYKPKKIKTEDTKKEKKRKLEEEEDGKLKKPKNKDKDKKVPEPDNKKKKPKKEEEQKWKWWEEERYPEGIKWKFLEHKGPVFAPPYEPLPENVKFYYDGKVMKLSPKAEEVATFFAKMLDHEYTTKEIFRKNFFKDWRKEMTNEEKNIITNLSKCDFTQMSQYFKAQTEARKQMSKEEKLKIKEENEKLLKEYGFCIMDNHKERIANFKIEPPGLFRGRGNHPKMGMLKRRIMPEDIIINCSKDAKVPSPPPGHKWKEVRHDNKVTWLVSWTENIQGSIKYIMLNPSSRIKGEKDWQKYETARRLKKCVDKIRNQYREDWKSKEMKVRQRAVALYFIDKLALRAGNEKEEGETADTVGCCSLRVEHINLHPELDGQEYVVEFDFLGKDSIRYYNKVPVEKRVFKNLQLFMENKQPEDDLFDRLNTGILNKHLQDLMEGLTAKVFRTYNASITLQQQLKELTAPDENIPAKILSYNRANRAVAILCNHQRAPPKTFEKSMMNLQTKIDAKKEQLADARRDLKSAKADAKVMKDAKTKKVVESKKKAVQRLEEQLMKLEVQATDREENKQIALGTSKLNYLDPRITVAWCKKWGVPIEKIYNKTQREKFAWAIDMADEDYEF
Nature of the data set: Inhibition of human Top1B expressed in Top1B deficient Saccharomyces cerevisiae EKY3 assessed as decrease in relaxation of supercoiled pSK DNA preincubated for 15 mins followed by DNA addition and measured after 1 to 16 mins by agarose gel electrophoresis. Summed up: as §2

The test system of another data set is Leishmania donovani. Briefly: Inhibition of Leishmania donovani Top1B expressed in Top1B deficient Saccharomyces cerevisiae EKY3 assessed as decrease in relaxation of supercoiled pSK DNA at 100 uM at 37 degC preincubated for 15 mins followed by DNA addition and measured after 1 to 16 mins by agarose gel electrophoresis. In a few lines:
as §2

Calls of active or inactive are those of the source. The rule behind the calls is not given here.

Usually CC50 stands for the concentration giving 50% cytotoxicity. Turning to `C[C@@H]1[C@H](O)[C@@H](C)/C=C/C=C/C=C/C=C/C=C/C=C/C=C/[C@H](O[C@@H]2O[C@H](C)[C@@H](O)[C@H](N)[C@@H]2O)C[C@@H]2O[C@](O)(C[C@@H](O)C[C@@H](O)[C@H](O)CC[C@@H](O)C[C@@H](O)CC(=O)O[C@H]1C)C[C@H](O)[C@H]2C(=O)O` [AMPHOTERICIN B], in data set [1], the selectivity ratio is above 62.5. The cytotoxic concentration (CC50) at 72 h in data set [2] is above 20 µM.

Usually IC50 stands for the concentration that inhibits the measured activity by half. Turning to `O=[N+]([O-])c1cccc(-c2cc(-c3ccc(-c4ccccc4)cc3)c3ncccc3n2)c1`, the IC50 in data set [3] (read-out: IC50) was 78.7 µM; with Leishmania infantum [4], 15.1 µM; in the data set with Leishmania infantum [5], 0.29 µM; on DNA topoisomerase 1 (read-out: IC50) it was 67.5 µM. For the same compound, in data set [1], the selectivity ratio stood at 104. Further, the CC50 at 72 h in data set [2] was determined as 30.1 µM.

For the compound `Fc1ccc(-c2cc(-c3ccsc3)c3ncccc3n2)cc1`, the IC50 in data set [3] (read-out: IC50) worked out at 49.3 µM; in the data set with Leishmania infantum [4], 67 µM; with Leishmania infantum [5], 7.93 µM; at DNA topoisomerase 1 (read-out: IC50) it was 43.8 µM. In addition, the selectivity ratio in data set [1] worked out at 4.1. The cytotoxic concentration (CC50) at 72 h in data set [2] was found to be 32.5 µM.

As for `COc1ccc(-c2cc(-c3ccc(F)cc3)nc3cccnc23)cc1`, the IC50 result was “Not Active” in data set [3], 97.2 µM with Leishmania infantum [4], 0.76 µM in the data set with Leishmania infantum [5] and “Not Active” on DNA topoisomerase 1. The selectivity ratio in data set [1] was 31.8. Besides, the CC50 at 72 h in data set [2] worked out at 24.2 µM.

Turning to `O=[N+]([O-])c1cccc(-c2cc(-c3ccccc3)c3ncccc3n2)c1`, the IC50 was 79.2 µM in the data set with Leishmania infantum [4], 1.02 µM in the data set with Leishmania infantum [5] and “Not Active” on DNA topoisomerase 1. Further, in data set [1], the selectivity ratio was found to be 143. In addition, in data set [2], the CC50 at 72 h turned out to be 146 µM.

Regarding `Fc1ccc(-c2cc(-c3ccc(-c4ccccc4)cc3)c3ncccc3n2)cc1`, the IC50 in data set [3] (read-out: IC50) stood at 58.1 µM; with Leishmania infantum [4], 45.2 µM; in the data set with Leishmania infantum [5], 5.04 µM; on DNA topoisomerase 1 (read-out: IC50), 83.3 µM. In data set [1], the selectivity ratio was found to be 30.2. For the same compound, the CC50 at 72 h in data set [2] stood at 153 µM.

Consider `COc1ccc(-c2cc(-c3ccc(C(F)(F)F)cc3)nc3cccnc23)cc1`, for which the IC50 in the data set with Leishmania infantum [4] was above 100 µM; with Leishmania infantum [5] it was 2.26 µM; on DNA topoisomerase 1, “Not Active”. In addition, in data set [1], the selectivity ratio came to 67.1. Besides, the CC50 at 72 h in data set [2] amounted to 152 µM.

Regarding `FC(F)(F)c1ccc(-c2cc(-c3ccccc3)c3ncccc3n2)cc1`, the IC50 stood at 69.5 µM in data set [3] (read-out: IC50), 37.3 µM in the data set on Leishmania infantum [4], 0.47 µM in the data set on Leishmania infantum [5] and 72.7 µM at DNA topoisomerase 1 (read-out: IC50). The selectivity ratio in data set [1] was 140. Also, the CC50 at 72 h in data set [2] is 65.7 µM.

For `Cc1c(-c2ccc(C(F)(F)F)cc2)nc2cccnc2c1-c1ccccc1`, the concentration for half-maximal inhibition (IC50) in data set [3] (read-out: IC50) is 75.7 µM; in the data set with Leishmania infantum [4], above 100 µM; with Leishmania infantum [5], 2.37 µM; at DNA topoisomerase 1 (read-out: IC50), 70.6 µM. The selectivity ratio in data set [1] is 53.2. Further, in data set [2], the CC50 at 72 h is 126 µM.

Regarding `Fc1ccc(-c2cc(-c3ccccc3)c3ncccc3n2)cc1`, the IC50 in data set [3] (read-out: IC50) is 81.9 µM; in the data set with Leishmania infantum [4] it was above 100 µM; in the data set on Leishmania infantum [5], 7.41 µM; on DNA topoisomerase 1 (read-out: IC50), 72.8 µM. In addition, the selectivity ratio in data set [1] is 16.7. In addition, the half-maximal cytotoxic concentration (CC50) at 72 h in data set [2] was 124 µM.

Regarding `COc1ccc(-c2cc(-c3cccc([N+](=O)[O-])c3)nc3cccnc23)cc1`, the IC50 result in data set [3] was “Not Active”; in the data set on Leishmania infantum [4], 45.2 µM; with Leishmania infantum [5], 3.79 µM; at DNA topoisomerase 1, “Not Active”. In data set [1], the selectivity ratio is 35.1. Moreover, the half-maximal cytotoxic concentration (CC50) at 72 h in data set [2] is 133 µM.

For the compound `Fc1ccc(-c2cc(-c3ccccc3)c3ncccc3n2)cc1F`, the IC50 in data set [3] (read-out: IC50) is 76.6 µM; with Leishmania infantum [4] it was above 100 µM; in the data set with Leishmania infantum [5], 2.82 µM; at DNA topoisomerase 1 (read-out: IC50), 73.1 µM. Moreover, the selectivity ratio in data set [1] worked out at 7.7. Moreover, the half-maximal cytotoxic concentration (CC50) at 72 h in data set [2] stood at 21.7 µM.

Turning to `COc1ccc(-c2cc(-c3ccc([N+](=O)[O-])cc3)nc3cccnc23)cc1`, the IC50 entry in data set [3] is “Not Active”; in the data set on Leishmania infantum [4], 20.7 µM; with Leishmania infantum [5], 0.58 µM; on DNA topoisomerase 1 it was “Not Active”. Further, the selectivity ratio in data set [1] came to 187. Besides, the CC50 at 72 h in data set [2] amounted to 109 µM.

With `COc1cccc(-c2cc(-c3ccccc3)c3ncccc3n2)c1`, the IC50 in the data set on Leishmania infantum [4] is above 100 µM; in the data set on Leishmania infantum [5], 0.58 µM; on DNA topoisomerase 1 (read-out: IC50) it was 82 µM. Moreover, the selectivity ratio in data set [1] turned out to be 272. In addition, the CC50 at 72 h in data set [2] was 157 µM.

Consider `c1ccc(-c2cc(-c3ccccc3)c3ncccc3n2)cc1`, for which the 50% inhibitory concentration (IC50) with Leishmania infantum [4] was determined as 27.2 µM; with Leishmania infantum [5] it was 8.42 µM; at DNA topoisomerase 1 (read-out: IC50), 11.2 µM. In the data set on Leishmania donovani, the inhibition entry is “Active”. For the same compound, the selectivity ratio in data set [1] stood at 6.5. The CC50 at 72 h in data set [2] stood at 54.8 µM.

Take `CC[C@@]1(O)C(=O)OCc2c1cc1n(c2=O)Cc2cc3ccccc3nc2-1` [CAMPTOTHECIN]: the IC50 in data set [3] (read-out: IC50) was found to be 75.7 µM.

Take `FC(F)(F)c1ccc(-c2cc(-c3ccc(C(F)(F)F)cc3)c3ncccc3n2)cc1`: the IC50 was above 100 µM in the data set with Leishmania infantum [4], 9.47 µM in the data set on Leishmania infantum [5] and 50.9 µM on DNA topoisomerase 1 (read-out: IC50). Moreover, the selectivity ratio in data set [1] came out at 18.8. The cytotoxic concentration (CC50) at 72 h in data set [2] was determined as 178 µM.

As to `FC(F)(F)c1ccc(-c2cc(-c3ccsc3)c3ncccc3n2)cc1`, the IC50 is 62.8 µM in data set [3] (read-out: IC50), above 100 µM in the data set on Leishmania infantum [4], 3.67 µM in the data set on Leishmania infantum [5] and 82.1 µM on DNA topoisomerase 1 (read-out: IC50). Further, the selectivity ratio in data set [1] amounted to 49.4. In data set [2], the cytotoxic concentration (CC50) at 72 h was 181 µM.

For the origin of these results see ChEMBL document CHEMBL4152236, “Substituted 1,5-naphthyridine derivatives as novel antileishmanial agents. Synthesis and biological evaluation” (Eur J Med Chem, 2018).
